Measurements: ChEMBL document CHEMBL1137692, “Synthesis and antimicrobial activity of new 1-alkyl/cyclohexyl-3,3-diaryl-1'-methylspiro[azetidine-2,3'-indoline]-2',4-diones” (2009)
Values after ≈ are worked out from the molar mass of the structure shown. Active and inactive are the calls of the source. The rule behind the calls is not given here.

Assays:
Bacillus subtilis [1] = assay: Antibacterial activity against Bacillus subtilis at 100 ug/mL by bioautographic agar overlay method; assay type: functional, organism-based
Staphylococcus aureus [2] = assay: Antibacterial activity against Staphylococcus aureus at 100 ug/mL by bioautographic agar overlay method; assay type: functional, organism-based
Escherichia coli = assay: Antibacterial activity against Escherichia coli by bioautographic agar overlay method; assay type: functional
Method in brief: (§1)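 Nutrient agar inoculated with the pure microbial culture was poured over the plates, which were incubated appropriately. Bacterial or fungal growth inhibition was scored by bioautography.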

Candida albicans [3] = assay: Antifungal activity against Candida albicans at 100 ug/mL by bioautographic agar overlay method; assay type: functional, organism-based
Saccharomyces cerevisiae = assay: Antifungal activity against Saccharomyces cerevisiae by bioautographic agar overlay method; assay type: functional; method in brief: as §1
Pseudomonas aeruginosa = assay: Antibacterial activity against Pseudomonas aeruginosa by bioautographic agar overlay method; assay type: functional; method in brief: as §1
Candida albicans [4] = assay: Antifungal activity against Candida albicans by bioautographic agar overlay method
Staphylococcus aureus [5] = assay: Antibacterial activity against Staphylococcus aureus by bioautographic agar overlay method; assay type: functional; method in brief: as §1
Bacillus subtilis [6] = assay: Antibacterial activity against Bacillus subtilis by bioautographic agar overlay method; assay type: functional; method in brief: as §1

| SMILES | Activity (Bacillus subtilis [1]) | Activity (Staphylococcus aureus [2]) | MIC (Escherichia coli) | Activity (Candida albicans [3]) | MIC (Saccharomyces cerevisiae) | MIC (Pseudomonas aeruginosa) | MIC (Candida albicans [4]) | MIC (Staphylococcus aureus [5]) | MIC (Bacillus subtilis [6]) |
| --- | --- | --- | --- | --- | --- | --- | --- | --- | --- |
| COc1ccc(C2(c3ccc(OC)cc3)C(=O)N(C(c3ccccc3)c3ccccc3)C23C(=O)N(C)c2ccccc23)cc1 (stereo unspecified) | inactive | inactive | 50 µg/mL (≈ 86.1 µM) | inactive | 50 µg/mL (≈ 86.1 µM) | – | – | – | – |
| Cc1ccc(C2(c3ccc(C)cc3)C(=O)N(C(C)c3ccccc3)C23C(=O)N(C)c2ccccc23)cc1 (stereo unspecified) | inactive | inactive | – | inactive | – | – | – | – | – |
| CC(c1ccccc1)N1C(=O)C(c2ccccc2)(c2ccccc2)C12C(=O)N(C)c1ccccc12 (stereo unspecified) | inactive | inactive | – | inactive | – | – | – | – | – |
| Cc1ccc(C2(c3ccc(C)cc3)C(=O)N(C3CCCCC3)C23C(=O)N(C)c2ccccc23)cc1 (stereo unspecified) | inactive | inactive | 100 µg/mL (≈ 215 µM) | inactive | – | – | – | – | – |
| CC(C)N1C(=O)C(c2ccccc2)(c2ccccc2)C12C(=O)N(C)c1ccccc12 (stereo unspecified) | inactive | inactive | – | inactive | 50 µg/mL (≈ 126 µM) | – | – | – | – |
| Cc1ccc(C2(c3ccc(C)cc3)C(=O)N(C(C)C)C23C(=O)N(C)c2ccccc23)cc1 (stereo unspecified) | inactive | inactive | 10 µg/mL (≈ 23.6 µM) | inactive | 50 µg/mL (≈ 118 µM) | 50 µg/mL (≈ 118 µM) | – | – | – |
| COc1ccc(C2(c3ccc(OC)cc3)C(=O)N(C(C)C)C23C(=O)N(C)c2ccccc23)cc1 (stereo unspecified) | inactive | inactive | – | inactive | 50 µg/mL (≈ 110 µM) | – | – | – | – |
| CN1C(=O)C2(c3ccccc31)N(C(c1ccccc1)c1ccccc1)C(=O)C2(c1ccccc1)c1ccccc1 (stereo unspecified) | inactive | inactive | – | inactive | 10 µg/mL (≈ 19.2 µM) | – | – | – | – |
| Clc1ccc(COC(Cn2ccnc2)c2ccc(Cl)cc2Cl)c(Cl)c1 (stereo unspecified) [MICONAZOLE] | – | – | – | – | 0.1 µg/mL (≈ 0.24 µM) | – | 0.1 µg/mL (≈ 0.24 µM) | – | – |
| O=C(N[C@H](CO)[C@H](O)c1ccc([N+](=O)[O-])cc1)C(Cl)Cl [CHLORAMPHENICOL] | – | – | 0.1 µg/mL (≈ 0.309 µM) | – | – | – | – | 0.1 µg/mL (≈ 0.309 µM) | 0.1 µg/mL (≈ 0.309 µM) |
| Cc1ccc(C2(c3ccc(C)cc3)C(=O)N(C(c3ccccc3)c3ccccc3)C23C(=O)N(C)c2ccccc23)cc1 (stereo unspecified) | inactive | inactive | – | inactive | 100 µg/mL (≈ 182 µM) | – | – | – | – |
| CN1C(=O)C2(c3ccccc31)N(C1CCCCC1)C(=O)C2(c1ccccc1)c1ccccc1 (stereo unspecified) | inactive | inactive | 100 µg/mL (≈ 229 µM) | inactive | – | – | – | – | – |
